According to publication PMC3115441 (Chemical biology & drug design, 2011):
Entries after “also recorded” stand apart in the source; their conditions may differ.

How the values were obtained:
[1] = test system: PCP site of the NMDA receptor complex; experiment: [3H]; assay type: binding, rat
How it was run: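 Washed rat forebrain homogenate (30 ug/mL protein) in 10 mM HEPES, pH 7.4, with 1 nM (+)-[3H]MK-801, 100 uM glutamate, 30 uM glycine and varied competitor concentrations. Nonspecific binding was set with 30 uM (+)-MK-801. Incubation ran 2 h at room temperature, then vacuum filtration onto GF/B filters, three buffer washes and scintillation counting.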

[2] = biological target: Serotonin 2A (5-HT2A) (Homo sapiens, UniProt P28223); experiment: NIMH-PDSP radioligand binding, 5-HT2A
[3] = biological target: Dopamine 1 (D1) (Homo sapiens, UniProt P21728); experiment: NIMH-PDSP radioligand binding, D1
[4] = biological target: Dopamine 2 (D2) (Homo sapiens, UniProt P14416); experiment: NIMH-PDSP radioligand binding, D2
[5] = biological target: Dopamine Transporter (DAT) (Homo sapiens, UniProt Q01959); experiment: NIMH-PDSP radioligand binding, DAT
[6] = biological target: κ- opioid receptors (KOR) (Rattus norvegicus, UniProt P34975); experiment: NIMH-PDSP radioligand binding, KOR
[7] = biological target: μ- opioid receptors (MOR) (Homo sapiens, UniProt P35372); experiment: NIMH-PDSP radioligand binding, MOR
[8] = biological target: Norepinephrine Transporter (NET) (Homo sapiens, UniProt P23975); experiment: NIMH-PDSP radioligand binding, NET
[9] = biological target: Serotonin Transporter (SERT) (Homo sapiens, UniProt P31645); experiment: NIMH-PDSP radioligand binding, SERT
[10] = biological target: Sigma1 (Rattus norvegicus, UniProt Q9R0C9); experiment: NIMH-PDSP radioligand binding, Sigma-1
[11] = biological target: T1, Sigma2 (Rattus norvegicus, UniProt Q5U3Y7); experiment: NIMH-PDSP radioligand binding, Sigma-2
T1 sequence (Q5U3Y7 1-176): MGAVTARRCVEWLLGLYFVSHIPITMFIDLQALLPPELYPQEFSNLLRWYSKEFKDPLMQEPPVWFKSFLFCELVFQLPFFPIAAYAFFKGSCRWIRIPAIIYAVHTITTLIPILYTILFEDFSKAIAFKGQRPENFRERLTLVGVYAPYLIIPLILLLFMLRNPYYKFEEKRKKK

[12] = test system: MES-induced seizures; experiment: Maximal electroshock; assay type: in vivo, mice; settings: for MES (30) N/F, animals active over tested: 30 mg/kg i.p.; for MES (100) N/F, animals active over tested: 100 mg/kg i.p.; for MES (300) N/F, animals active over tested: 300 mg/kg i.p.
How it was run: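 Mice received test compound i.p. at 30, 100 or 300 mg/kg in 0.01 ml/g and were tested at various intervals after dosing. Corneal electrodes primed with 0.5% tetracaine HCl electrolyte delivered 60 Hz alternating current, 50 mA, for 0.2 s. An animal counted as protected when the hindlimb tonic extensor component was abolished. Results are scored as animals protected over tested.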

[13] = test system: Metrazol-induced clonic seizures; experiment: Subcutaneous Metrazol seizure threshold test; assay type: in vivo, mice; settings: for scMET (30) N/F, animals active over tested: 30 mg/kg; for scMET (100) N/F, animals active over tested: 100 mg/kg
[14] = test system: mice; experiment: Acute toxicity, minimal motor impairment; assay type: in vivo; settings: for TOX (30) N/F, animals toxic over tested: 30 mg/kg
[15] = test system: 6HZ; experiment: 6HZ test; assay type: in vivo; settings: 50 mg/kg
[16] = test system: MES-induced seizures; experiment: Anticonvulsant protection test in rats; assay type: in vivo; settings: 30 mg/kg
How it was run: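 Rats were dosed orally at 30 mg/kg in 0.04 ml/10 g. Corneal electrodes primed with 0.5% tetracaine HCl electrolyte delivered 60 Hz alternating current, 150 mA, for 0.2 s. Protection meant abolition of the hindlimb tonic extensor component of the seizure.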

[17] = test system: rats; experiment: Acute toxicity, minimal motor impairment in rats; assay type: in vivo; settings: 30 mg/kg
[18] = test system: PCP site of the NMDA receptor complex; settings: ref [39], [40]; cited from earlier work
[19] = test system: MES-induced seizures; settings: literature statement, no reference given; cited from earlier work

Chain of Dopamine 2 (D2) (P14416 whole entry): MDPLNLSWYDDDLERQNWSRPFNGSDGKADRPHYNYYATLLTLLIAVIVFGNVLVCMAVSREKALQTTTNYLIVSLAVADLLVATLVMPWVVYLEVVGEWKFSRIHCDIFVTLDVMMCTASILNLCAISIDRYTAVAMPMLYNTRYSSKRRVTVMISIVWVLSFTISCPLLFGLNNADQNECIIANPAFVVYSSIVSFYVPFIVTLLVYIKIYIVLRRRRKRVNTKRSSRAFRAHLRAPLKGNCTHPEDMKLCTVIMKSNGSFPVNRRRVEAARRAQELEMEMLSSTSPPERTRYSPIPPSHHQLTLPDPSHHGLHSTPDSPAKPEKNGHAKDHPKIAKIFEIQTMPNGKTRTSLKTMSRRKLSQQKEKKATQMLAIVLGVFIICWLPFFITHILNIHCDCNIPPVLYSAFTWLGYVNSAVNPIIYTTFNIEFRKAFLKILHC
Chain of Dopamine 1 (D1) (P21728 whole entry): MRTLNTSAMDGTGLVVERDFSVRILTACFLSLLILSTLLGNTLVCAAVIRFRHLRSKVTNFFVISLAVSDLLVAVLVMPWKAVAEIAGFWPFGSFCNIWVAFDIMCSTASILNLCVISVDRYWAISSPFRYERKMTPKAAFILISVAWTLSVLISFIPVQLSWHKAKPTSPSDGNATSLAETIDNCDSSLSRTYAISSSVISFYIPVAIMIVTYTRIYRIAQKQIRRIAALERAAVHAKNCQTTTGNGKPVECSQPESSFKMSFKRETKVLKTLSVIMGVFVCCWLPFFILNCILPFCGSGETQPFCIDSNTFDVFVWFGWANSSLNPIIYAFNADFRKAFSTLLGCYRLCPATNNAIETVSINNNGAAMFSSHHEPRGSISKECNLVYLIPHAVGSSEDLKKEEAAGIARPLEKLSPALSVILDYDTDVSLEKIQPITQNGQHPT
Chain of Serotonin Transporter (SERT) (P31645 whole entry): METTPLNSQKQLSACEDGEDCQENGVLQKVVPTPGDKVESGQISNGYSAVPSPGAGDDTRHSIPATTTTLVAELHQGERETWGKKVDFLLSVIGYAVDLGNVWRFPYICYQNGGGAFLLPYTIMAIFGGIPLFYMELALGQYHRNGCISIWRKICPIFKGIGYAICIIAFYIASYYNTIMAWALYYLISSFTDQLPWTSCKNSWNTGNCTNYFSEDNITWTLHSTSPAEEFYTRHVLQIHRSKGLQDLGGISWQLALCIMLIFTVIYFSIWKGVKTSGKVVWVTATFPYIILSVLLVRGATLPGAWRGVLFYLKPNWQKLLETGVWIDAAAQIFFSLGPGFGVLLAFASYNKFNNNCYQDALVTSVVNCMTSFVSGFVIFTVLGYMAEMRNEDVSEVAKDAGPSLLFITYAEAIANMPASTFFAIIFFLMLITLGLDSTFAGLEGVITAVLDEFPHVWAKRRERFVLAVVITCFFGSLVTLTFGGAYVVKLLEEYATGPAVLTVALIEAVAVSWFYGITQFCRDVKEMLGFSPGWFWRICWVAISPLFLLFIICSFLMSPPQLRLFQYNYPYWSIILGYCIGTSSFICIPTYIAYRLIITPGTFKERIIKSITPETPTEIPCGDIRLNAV
Chain of Norepinephrine Transporter (NET) (P23975 whole entry): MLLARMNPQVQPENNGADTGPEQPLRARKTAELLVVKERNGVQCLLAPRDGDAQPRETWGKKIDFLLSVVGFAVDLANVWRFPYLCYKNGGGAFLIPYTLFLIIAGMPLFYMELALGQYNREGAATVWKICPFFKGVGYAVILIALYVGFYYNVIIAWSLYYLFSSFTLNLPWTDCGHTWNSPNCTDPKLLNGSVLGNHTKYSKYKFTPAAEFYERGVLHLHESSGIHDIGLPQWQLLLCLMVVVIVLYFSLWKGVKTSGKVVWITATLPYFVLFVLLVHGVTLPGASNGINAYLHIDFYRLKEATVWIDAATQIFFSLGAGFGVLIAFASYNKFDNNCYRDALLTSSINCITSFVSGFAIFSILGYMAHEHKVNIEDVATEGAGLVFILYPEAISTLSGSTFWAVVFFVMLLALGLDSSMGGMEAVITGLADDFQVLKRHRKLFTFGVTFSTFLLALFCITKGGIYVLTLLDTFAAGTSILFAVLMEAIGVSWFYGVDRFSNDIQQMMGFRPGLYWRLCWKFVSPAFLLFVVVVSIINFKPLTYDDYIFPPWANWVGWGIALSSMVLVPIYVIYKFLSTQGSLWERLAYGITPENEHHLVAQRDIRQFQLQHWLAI
Chain of Serotonin 2A (5-HT2A) (P28223 whole entry): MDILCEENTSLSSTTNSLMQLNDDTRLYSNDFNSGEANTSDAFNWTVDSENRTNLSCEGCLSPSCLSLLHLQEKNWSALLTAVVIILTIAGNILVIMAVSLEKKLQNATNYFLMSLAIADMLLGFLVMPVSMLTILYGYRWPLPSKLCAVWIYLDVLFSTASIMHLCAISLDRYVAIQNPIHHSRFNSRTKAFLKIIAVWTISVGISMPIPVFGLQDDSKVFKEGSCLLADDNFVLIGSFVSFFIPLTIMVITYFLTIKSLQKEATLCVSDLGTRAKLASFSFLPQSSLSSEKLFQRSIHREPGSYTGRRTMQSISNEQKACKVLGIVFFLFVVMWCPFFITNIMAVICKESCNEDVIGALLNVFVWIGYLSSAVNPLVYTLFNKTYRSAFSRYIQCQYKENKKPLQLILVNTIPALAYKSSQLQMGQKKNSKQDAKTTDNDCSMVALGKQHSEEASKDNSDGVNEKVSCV
Chain of Sigma1 (Q9R0C9 whole entry): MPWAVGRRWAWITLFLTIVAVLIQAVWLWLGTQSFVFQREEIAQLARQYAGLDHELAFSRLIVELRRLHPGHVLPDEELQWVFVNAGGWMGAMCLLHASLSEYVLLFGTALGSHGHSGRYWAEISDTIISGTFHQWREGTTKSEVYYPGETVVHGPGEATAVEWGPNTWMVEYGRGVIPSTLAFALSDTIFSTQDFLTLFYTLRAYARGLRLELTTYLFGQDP
Chain of κ- opioid receptors (KOR) (P34975 whole entry): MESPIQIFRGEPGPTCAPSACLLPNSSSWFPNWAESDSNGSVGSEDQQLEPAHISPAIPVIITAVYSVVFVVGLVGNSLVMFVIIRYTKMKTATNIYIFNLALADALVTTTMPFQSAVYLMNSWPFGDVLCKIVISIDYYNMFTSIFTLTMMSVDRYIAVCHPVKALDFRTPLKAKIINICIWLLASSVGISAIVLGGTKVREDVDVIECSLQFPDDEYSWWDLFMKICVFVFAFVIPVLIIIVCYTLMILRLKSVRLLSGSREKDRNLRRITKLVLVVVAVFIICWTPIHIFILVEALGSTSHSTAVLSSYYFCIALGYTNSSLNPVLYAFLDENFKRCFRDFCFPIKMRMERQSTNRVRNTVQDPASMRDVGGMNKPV
Chain of μ- opioid receptors (MOR) (P35372 whole entry): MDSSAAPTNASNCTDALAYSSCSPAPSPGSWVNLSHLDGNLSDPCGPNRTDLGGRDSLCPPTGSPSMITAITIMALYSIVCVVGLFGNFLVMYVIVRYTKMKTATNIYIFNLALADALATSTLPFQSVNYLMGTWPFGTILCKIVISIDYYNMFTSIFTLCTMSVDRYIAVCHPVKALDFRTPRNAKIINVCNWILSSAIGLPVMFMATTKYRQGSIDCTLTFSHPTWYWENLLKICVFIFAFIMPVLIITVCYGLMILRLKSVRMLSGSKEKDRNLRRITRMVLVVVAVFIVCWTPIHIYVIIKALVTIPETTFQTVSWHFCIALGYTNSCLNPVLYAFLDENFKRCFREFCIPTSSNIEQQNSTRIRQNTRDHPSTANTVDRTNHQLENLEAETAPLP
Chain of Dopamine Transporter (DAT) (Q01959 whole entry): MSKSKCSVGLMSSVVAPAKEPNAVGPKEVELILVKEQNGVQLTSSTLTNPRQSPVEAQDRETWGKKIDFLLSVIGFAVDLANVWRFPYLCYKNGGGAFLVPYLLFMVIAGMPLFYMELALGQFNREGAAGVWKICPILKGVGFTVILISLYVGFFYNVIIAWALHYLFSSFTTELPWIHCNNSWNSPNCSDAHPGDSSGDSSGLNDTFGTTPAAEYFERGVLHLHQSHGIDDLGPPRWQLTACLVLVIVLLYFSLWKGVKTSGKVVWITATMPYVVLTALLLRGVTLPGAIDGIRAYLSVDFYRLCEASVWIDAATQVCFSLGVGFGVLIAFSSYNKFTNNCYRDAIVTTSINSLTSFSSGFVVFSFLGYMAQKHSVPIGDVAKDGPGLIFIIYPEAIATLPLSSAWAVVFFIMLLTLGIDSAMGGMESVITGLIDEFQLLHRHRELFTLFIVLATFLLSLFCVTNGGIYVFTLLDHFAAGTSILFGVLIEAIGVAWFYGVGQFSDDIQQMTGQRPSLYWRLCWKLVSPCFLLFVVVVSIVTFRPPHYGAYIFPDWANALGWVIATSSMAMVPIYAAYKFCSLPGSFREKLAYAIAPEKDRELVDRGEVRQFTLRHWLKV

Compound: Fc1ccc(C2(NCCN3CCOCC3)CC3CCC2C3)cc1 (centres unmarked) [Compound 5d, 2-(4-Fluorophenyl)-N-(2-morpholinoethyl)bicyclo [2.2.1]heptan-2-amine]
- affinity for NMDA (in words) [1]: did not exhibit significant affinity
- Ki [2]: > 10 µM
- Ki [3]: > 10 µM
- Ki [4]: > 10 µM
- Ki [5]: 6.48 µM
- Ki [6]: > 10 µM
- Ki [7]: > 10 µM
- Ki [8]: > 10 µM
- Ki [9]: > 10 µM
- Ki [10]: > 10 µM
- Ki [11]: > 10 µM
- MES (30) N/F, animals active over tested ([12]; 0.5 h): 0/1 0/1
- MES (30) N/F, animals active over tested ([12]; 4.0 h): 0/1 0/1
- MES (100) N/F, animals active over tested ([12]; 0.5 h): 2/3
- MES (100) N/F, animals active over tested ([12]; 4.0 h): 0/3
- MES (300) N/F, animals active over tested ([12]; 0.5 h): 1/1
- MES (300) N/F, animals active over tested ([12]; 4.0 h): 0/0
- MES neuroprotective activity (in words) ([12]; mouse, in vivo): displayed MES neuroprotective activity
- scMET (30) N/F, animals active over tested ([13]; 0.5 h): 0/1 0/1
- scMET (30) N/F, animals active over tested ([13]; 4.0 h): 0/1 0/1
- scMET (100) N/F, animals active over tested ([13]; 0.5 h): 0/1 0/1
- scMET (100) N/F, animals active over tested ([13]; 4.0 h): 0/1 0/1
- TOX comments ([14]; 65 mg/kg, 0.25 h): Clonic seizures
- TOX comments ([14]; 100 mg/kg, 0.5 h): Clonic seizures
- TOX comments ([14]; 300 mg/kg, 0.5 h): Loss of righting reflex; also recorded: Death
- TOX (30) N/F, animals toxic over tested ([14]; rotorod, 0.5 h): 0/4
- TOX (30) N/F, animals toxic over tested ([14]; rotorod, 4.0 h): 0/2
- TOX (65) N/F, animals toxic over tested ([14]; rotorod, 65 mg/kg, 0.5 h): 0/4 0/4
- TOX (65) N/F, animals toxic over tested ([14]; rotorod, 65 mg/kg, 4.0 h): 0/4 0/4
- TOX (100) N/F, animals toxic over tested ([14]; rotorod, 100 mg/kg, 0.5 h): 1/8
- TOX (100) N/F, animals toxic over tested ([14]; rotorod, 100 mg/kg, 4.0 h): 0/4
- TOX (300) N/F, animals toxic over tested ([14]; rotorod, 300 mg/kg, 0.5 h): 4/4 /
- 6HZ (50), animals active over tested ([15]; 0.5 h): 1/4 1/4
- 6HZ (50), animals active over tested ([15]; 4.0 h): 1/4 1/4
- protection in rats (in words) [16]: did not display any protection
- toxicity in rats (in words) [17]: did not display any protection or toxicity

Compound: COc1ccc2c(c1)[C@]13CCCC[C@@H]1[C@H](C2)N(C)CC3 [DXM, dextromethorphan]
- activity / affinity at NMDA (in words) [18]: low activity at NMDA
- neuroprotective activity in the MES test (in words) [19]: neuroprotective activity in the MES test
